ChEMBL document CHEMBL4184148 (Bioorg Med Chem Lett, 2017)

Tests used:
[1] = target: Protein kinase C epsilon type (Homo sapiens) (UniProt Q02156); assay: Binding affinity to wild-type human partial length PRKCE (A378 to P737 residues) expressed in HEK293 cells at 1 uM by Kinomescan method relative to control; format: cell-based
[2] = target: Serine/threonine-protein kinase SIK2 (Homo sapiens) (UniProt Q9H0K1); assay: Binding affinity to wild-type human full length SIK2 (M1 to N926 residues) expressed in Escherichia coli BL21 at 1 uM by Kinomescan method relative to control
Outline: (§1)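 Kinome-wide competition binding panel run by an outside provider, with each compound tested at a single concentration. Activity is read against the kinase panel.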

[3] = target: Interleukin-1 receptor-associated kinase 1 (Homo sapiens) (UniProt P51617); assay: Binding affinity to wild-type human partial length IRAK1 (R194 to S712 residues) expressed in HEK293 cells at 1 uM by Kinomescan method relative to control; format: cell-based
[4] = test system: eIF-2-alpha kinase GCN2 (Homo sapiens), Q9P2K8 [S808G]; assay: Binding affinity to wild-type human partial length GCN2 kinase domain 2 (R585 to T1018 residues) S808G mutant expressed in Escherichia coli BL21 at 1 uM by Kinomescan method relative to control
[5] = target: Activin receptor type-1 (Homo sapiens) (UniProt Q04771); assay: Binding affinity to wild-type human ACVR1 (C188 to C509 residues) expressed in Escherichia coli BL21 at 1 uM by Kinomescan method relative to control
[6] = test system: Phosphatidylinositol 4,5-bisphosphate 3-kinase catalytic subunit alpha isoform (Homo sapiens), P42336 [Q546K]; assay: Binding affinity to human partial length PIK3CA Q546K mutant (R108 to N1068 residues) expressed in HEK293 cells at 1 uM by Kinomescan method relative to control; format: cell-based
[7] = target: Non-receptor tyrosine-protein kinase TYK2 (Homo sapiens) (UniProt P29597); assay: Binding affinity to wild-type human partial length TYK2 JH2 pseudokinase domain (G556 to D888 residues) expressed in HEK293 cells at 1 uM by Kinomescan method relative to control; format: cell-based
[8] = target: Mitogen-activated protein kinase 10 (Homo sapiens) (UniProt P53779); assay: Binding affinity to wild-type human partial length JNK3 (V28 to Q422 residues) expressed in HEK293 cells at 1 uM by Kinomescan method relative to control; format: cell-based
[9] = test system: Receptor-type tyrosine-protein kinase FLT3 (Homo sapiens), P36888 [N841I]; assay: Binding affinity to human partial length FLT3 N841I mutant (V592 to Y969 residues) expressed in Escherichia coli BL21 at 1 uM by Kinomescan method relative to control
[10] = target: Activin receptor type-1-like (Homo sapiens) (UniProt P37023); assay: Binding affinity to wild-type human ACVRL1 (L164 to Q503 residues) expressed in Escherichia coli BL21 at 1 uM by Kinomescan method relative to control
[11] = target: Receptor-interacting serine/threonine-protein kinase 4 (Homo sapiens) (UniProt P57078); assay: Binding affinity to wild-type human partial length RIPK4 (M1 to V303 residues) expressed in HEK293 cells at 1 uM by Kinomescan method relative to control; format: cell-based
[12] = target: Ribosomal protein S6 kinase alpha-2 (Homo sapiens) (UniProt Q15349); assay: Binding affinity to wild-type human partial length C-terminal RSK2 kinase domain 2 (V402 to S715 residues) expressed in HEK293 cells at 1 uM by Kinomescan method relative to control; format: cell-based
[13] = target: Serine/threonine-protein kinase PAK 3 (Homo sapiens) (UniProt O75914); assay: Binding affinity to wild-type human full length PAK3 (M1 to R544 residues) expressed in Escherichia coli BL21 at 1 uM by Kinomescan method relative to control; outline: as §1
[14] = target: Ephrin type-A receptor 4 (Homo sapiens) (UniProt P54764); assay: Binding affinity to wild-type human partial length EPHA4 (T601 to R897 residues) expressed in Escherichia coli BL21 at 1 uM by Kinomescan method relative to control
[15] = target: Serine/threonine-protein kinase Nek7 (Homo sapiens) (UniProt Q8TDX7); assay: Binding affinity to wild-type human full length NEK7 (M1 to S302 residues) expressed in Escherichia coli BL21 at 1 uM by Kinomescan method relative to control; outline: as §1
[16] = target: Serine/threonine-protein kinase NLK (Homo sapiens) (UniProt Q9UBE8); assay: Binding affinity to wild-type human full length NLK (M13 to E527 residues) expressed in Escherichia coli BL21 at 1 uM by Kinomescan method relative to control; outline: as §1
[17] = target: Dual specificity protein kinase CLK1 (Homo sapiens) (UniProt P49759); assay: Binding affinity to wild-type human full length CLK1 (M1 to I484 residues) expressed in Escherichia coli BL21 at 1 uM by Kinomescan method relative to control
Outline: (§2)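 Run as one kinome-wide competition binding panel with each compound at a single fixed concentration. Results were plotted as a kinome-wide selectivity map.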

[18] = target: Activin receptor type-2A (Homo sapiens) (UniProt P27037); assay: Binding affinity to wild-type human ACVR2A (V171 to T499 residues) expressed in Escherichia coli BL21 at 1 uM by Kinomescan method relative to control
[19] = target: Serine/threonine-protein kinase Chk2 (Homo sapiens) (UniProt O96017); assay: Binding affinity to wild-type human partial length CHEK2 (S253 to E574 residues) expressed in Escherichia coli BL21 at 1 uM by Kinomescan method relative to control
[20] = target: Serine/threonine-protein kinase ICK (Homo sapiens) (UniProt Q9UPZ9); assay: Binding affinity to wild-type human partial length ICK (M1 to P314 residues) expressed in HEK293 cells at 1 uM by Kinomescan method relative to control; format: cell-based
[21] = target: cAMP-dependent protein kinase catalytic subunit alpha (Homo sapiens) (UniProt P17612); assay: Binding affinity to wild-type human partial length PKAC-alpha (G10 to F351 residues) expressed in Escherichia coli BL21 at 1 uM by Kinomescan method relative to control
[22] = target: Serine/threonine-protein kinase PLK1 (Homo sapiens) (UniProt P53350); assay: Binding affinity to wild-type human partial length PLK1 (A33 to F325 residues) expressed in HEK293 cells at 1 uM by Kinomescan method relative to control; format: cell-based
[23] = target: Protein-tyrosine kinase 6 (Homo sapiens) (UniProt Q13882); assay: Binding affinity to wild-type human partial length BRK (L166 to T451 residues) expressed in Escherichia coli BL21 at 1 uM by Kinomescan method relative to control
[24] = target: Tyrosine-protein kinase ITK/TSK (Homo sapiens) (UniProt Q08881); assay: Binding affinity to wild-type human partial length ITK (R335 to L620 residues) expressed in Escherichia coli BL21 at 1 uM by Kinomescan method relative to control
[25] = target: Cyclin-dependent kinase 5 (Homo sapiens) (UniProt Q00535); assay: Binding affinity to wild-type human full length CDK5 (M1 to P292 residues) expressed in Escherichia coli BL21 at 1 uM by Kinomescan method relative to control; outline: as §2
Cyclin-dependent kinase 5 (Homo sapiens), sequence (Q00535 whole entry, looked up, the tested form may be a part): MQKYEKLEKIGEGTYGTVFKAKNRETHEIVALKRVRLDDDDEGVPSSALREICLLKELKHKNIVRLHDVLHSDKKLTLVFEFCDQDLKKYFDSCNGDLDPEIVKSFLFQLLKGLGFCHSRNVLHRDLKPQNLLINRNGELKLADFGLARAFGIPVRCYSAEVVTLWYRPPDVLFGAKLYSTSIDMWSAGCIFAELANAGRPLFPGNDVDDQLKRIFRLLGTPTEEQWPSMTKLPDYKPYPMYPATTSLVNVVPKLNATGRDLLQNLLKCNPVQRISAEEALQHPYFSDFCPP

Serine/threonine-protein kinase SIK2 (Homo sapiens), sequence (Q9H0K1 whole entry, looked up, the tested form may be a part): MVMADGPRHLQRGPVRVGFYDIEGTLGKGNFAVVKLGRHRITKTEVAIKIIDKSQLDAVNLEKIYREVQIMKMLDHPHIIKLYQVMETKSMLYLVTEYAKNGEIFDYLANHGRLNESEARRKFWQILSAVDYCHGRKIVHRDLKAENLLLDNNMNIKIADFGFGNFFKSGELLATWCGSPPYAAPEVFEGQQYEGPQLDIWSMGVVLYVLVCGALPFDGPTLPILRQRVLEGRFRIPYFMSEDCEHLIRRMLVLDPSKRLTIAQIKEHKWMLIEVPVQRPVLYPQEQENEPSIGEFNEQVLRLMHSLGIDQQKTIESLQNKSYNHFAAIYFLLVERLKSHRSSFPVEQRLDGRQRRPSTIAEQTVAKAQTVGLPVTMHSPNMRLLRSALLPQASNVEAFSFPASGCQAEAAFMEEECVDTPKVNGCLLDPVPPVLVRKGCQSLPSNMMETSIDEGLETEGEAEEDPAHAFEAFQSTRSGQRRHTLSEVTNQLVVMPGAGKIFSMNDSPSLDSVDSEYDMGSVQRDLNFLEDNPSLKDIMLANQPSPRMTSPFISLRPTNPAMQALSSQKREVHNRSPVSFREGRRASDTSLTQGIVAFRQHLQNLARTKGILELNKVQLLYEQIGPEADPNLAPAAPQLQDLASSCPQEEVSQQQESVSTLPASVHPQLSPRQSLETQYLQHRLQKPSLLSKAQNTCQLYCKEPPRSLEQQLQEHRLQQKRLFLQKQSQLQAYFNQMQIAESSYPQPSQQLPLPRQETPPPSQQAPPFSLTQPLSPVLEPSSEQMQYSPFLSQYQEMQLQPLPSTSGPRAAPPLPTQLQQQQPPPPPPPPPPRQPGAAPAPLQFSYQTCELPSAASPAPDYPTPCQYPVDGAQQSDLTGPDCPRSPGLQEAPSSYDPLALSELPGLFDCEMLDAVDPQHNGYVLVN
Serine/threonine-protein kinase Nek7 (Homo sapiens), sequence (Q8TDX7 whole entry, looked up, the tested form may be a part): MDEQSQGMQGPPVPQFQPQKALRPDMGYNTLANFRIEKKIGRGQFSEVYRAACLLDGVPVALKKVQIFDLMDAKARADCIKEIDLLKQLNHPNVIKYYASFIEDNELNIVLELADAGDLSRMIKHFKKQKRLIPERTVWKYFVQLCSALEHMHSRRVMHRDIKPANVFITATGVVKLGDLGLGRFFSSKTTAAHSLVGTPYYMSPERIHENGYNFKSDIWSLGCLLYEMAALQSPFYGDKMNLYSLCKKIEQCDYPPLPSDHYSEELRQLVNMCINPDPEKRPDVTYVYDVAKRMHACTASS
Protein-tyrosine kinase 6 (Homo sapiens), sequence (Q13882 whole entry, looked up, the tested form may be a part): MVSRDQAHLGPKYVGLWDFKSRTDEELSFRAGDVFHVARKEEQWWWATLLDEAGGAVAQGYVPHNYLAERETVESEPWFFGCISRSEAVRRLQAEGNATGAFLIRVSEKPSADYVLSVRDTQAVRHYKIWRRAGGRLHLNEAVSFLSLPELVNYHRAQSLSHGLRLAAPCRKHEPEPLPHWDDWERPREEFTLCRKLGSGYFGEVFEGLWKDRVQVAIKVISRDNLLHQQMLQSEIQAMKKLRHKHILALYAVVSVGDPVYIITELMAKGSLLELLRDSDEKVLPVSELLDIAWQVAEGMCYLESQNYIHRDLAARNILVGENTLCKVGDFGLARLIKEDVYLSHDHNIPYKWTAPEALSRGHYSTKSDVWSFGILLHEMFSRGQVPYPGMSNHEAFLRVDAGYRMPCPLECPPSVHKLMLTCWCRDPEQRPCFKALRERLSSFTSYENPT
Receptor-interacting serine/threonine-protein kinase 4 (Homo sapiens), sequence (P57078 whole entry, the tested form may be a part): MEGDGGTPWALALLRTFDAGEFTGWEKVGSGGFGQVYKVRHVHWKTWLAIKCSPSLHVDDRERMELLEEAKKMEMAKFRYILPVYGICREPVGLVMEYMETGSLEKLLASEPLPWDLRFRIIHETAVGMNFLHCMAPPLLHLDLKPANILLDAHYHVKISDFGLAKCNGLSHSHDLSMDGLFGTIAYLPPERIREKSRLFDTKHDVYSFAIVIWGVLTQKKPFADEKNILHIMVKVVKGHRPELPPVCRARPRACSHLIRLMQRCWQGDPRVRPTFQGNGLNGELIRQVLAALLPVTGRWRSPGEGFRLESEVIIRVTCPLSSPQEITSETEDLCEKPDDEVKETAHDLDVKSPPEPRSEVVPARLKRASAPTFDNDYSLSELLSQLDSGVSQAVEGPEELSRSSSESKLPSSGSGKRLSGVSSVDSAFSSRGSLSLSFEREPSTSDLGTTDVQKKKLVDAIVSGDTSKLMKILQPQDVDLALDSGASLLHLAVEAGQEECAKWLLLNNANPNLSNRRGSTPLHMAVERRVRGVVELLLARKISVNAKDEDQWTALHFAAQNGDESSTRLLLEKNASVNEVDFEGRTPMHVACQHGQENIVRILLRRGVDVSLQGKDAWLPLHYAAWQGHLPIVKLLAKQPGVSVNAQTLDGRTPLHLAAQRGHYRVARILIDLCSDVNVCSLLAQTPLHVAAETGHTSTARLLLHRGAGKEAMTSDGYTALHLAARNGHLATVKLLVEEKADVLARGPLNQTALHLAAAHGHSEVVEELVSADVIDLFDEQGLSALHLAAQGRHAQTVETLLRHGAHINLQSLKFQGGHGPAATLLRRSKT
Activin receptor type-2A (Homo sapiens), sequence (P27037 whole entry, the tested form may be a part): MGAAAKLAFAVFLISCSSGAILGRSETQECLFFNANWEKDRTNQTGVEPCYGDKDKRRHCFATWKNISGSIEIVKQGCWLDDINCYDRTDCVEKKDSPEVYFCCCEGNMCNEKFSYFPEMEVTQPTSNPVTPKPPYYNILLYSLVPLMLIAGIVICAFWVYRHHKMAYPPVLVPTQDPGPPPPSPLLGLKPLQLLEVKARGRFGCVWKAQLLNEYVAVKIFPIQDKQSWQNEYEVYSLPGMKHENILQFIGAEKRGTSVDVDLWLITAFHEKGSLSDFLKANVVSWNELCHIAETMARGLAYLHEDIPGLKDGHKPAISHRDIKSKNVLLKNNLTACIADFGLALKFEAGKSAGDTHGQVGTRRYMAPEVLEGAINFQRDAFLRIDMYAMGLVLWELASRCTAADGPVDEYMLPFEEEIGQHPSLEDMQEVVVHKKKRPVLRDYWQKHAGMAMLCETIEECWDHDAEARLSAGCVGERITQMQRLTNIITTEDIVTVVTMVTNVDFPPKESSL
Dual specificity protein kinase CLK1 (Homo sapiens), sequence (P49759 whole entry, looked up, the tested form may be a part): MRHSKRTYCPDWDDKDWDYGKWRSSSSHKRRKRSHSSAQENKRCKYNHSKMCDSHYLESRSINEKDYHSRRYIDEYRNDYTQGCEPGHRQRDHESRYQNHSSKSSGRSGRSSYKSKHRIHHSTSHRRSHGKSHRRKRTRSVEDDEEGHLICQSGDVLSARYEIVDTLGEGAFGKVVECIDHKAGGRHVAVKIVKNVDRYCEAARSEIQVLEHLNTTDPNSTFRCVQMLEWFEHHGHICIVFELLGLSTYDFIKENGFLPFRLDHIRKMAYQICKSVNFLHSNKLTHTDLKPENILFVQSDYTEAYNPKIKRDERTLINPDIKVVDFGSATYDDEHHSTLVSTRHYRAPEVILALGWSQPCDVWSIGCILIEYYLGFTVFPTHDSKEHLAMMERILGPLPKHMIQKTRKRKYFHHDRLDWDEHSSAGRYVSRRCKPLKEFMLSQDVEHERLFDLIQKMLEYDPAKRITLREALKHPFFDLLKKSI
Serine/threonine-protein kinase ICK (Homo sapiens), sequence (Q9UPZ9 whole entry, the tested form may be a part): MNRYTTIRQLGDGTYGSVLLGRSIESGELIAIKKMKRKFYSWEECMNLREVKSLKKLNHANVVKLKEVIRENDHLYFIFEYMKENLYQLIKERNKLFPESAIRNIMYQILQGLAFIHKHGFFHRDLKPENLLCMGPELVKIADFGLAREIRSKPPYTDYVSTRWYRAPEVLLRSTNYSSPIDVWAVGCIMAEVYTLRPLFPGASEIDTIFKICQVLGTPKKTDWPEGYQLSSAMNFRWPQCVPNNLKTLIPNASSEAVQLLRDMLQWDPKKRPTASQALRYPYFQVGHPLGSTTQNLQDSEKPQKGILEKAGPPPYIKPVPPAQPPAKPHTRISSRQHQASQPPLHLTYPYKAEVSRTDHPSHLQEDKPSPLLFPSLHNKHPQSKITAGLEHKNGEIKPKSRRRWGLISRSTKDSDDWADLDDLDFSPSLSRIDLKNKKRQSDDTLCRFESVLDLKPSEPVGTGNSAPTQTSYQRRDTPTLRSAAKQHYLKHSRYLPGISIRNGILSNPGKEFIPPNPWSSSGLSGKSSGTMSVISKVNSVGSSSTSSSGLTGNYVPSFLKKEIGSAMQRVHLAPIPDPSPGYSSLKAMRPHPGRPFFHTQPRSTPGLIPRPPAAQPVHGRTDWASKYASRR
Serine/threonine-protein kinase PAK 3 (Homo sapiens), sequence (O75914 whole entry, looked up, the tested form may be a part): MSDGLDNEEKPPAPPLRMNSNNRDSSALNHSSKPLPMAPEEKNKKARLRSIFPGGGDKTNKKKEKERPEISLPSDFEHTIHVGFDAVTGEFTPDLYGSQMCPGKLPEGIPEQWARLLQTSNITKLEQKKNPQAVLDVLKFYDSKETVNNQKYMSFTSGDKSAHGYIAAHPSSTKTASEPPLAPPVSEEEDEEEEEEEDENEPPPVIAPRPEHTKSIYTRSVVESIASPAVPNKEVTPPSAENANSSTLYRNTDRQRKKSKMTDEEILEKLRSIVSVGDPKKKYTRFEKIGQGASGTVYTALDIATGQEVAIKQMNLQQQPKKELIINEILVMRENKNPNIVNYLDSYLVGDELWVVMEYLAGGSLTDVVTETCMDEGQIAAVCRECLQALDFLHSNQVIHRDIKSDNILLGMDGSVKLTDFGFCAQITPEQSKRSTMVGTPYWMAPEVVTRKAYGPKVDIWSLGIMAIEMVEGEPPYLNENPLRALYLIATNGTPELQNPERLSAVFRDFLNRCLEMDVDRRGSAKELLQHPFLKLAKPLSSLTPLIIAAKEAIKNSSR

Row | SMILES | Activity [1] [%] | Activity [2] [%] | Activity [3] [%] | Activity [4] [%] | Activity [5] [%] | Activity [6] [%] | Activity [7] [%] | Activity [8] [%] | Activity [9] [%] | Activity [10] [%] | Activity [11] [%] | Activity [12] [%] | Activity [13] [%] | Activity [14] [%] | Activity [15] [%] | Activity [16] [%] | Activity [17] [%] | Activity [18] [%] | Activity [19] [%] | Activity [20] [%] | other results
1 | CCC(=O)Nc1ccc(C(=O)Nc2ccc(Nc3ncc4c(n3)N(C)c3ccc(C)cc3C(=O)N4C)cc2)cc1 | 100 | 78 | 90 | 94 | 80 | 78 | 93 | 92 | 81 | 90 | 86 | 100 | 55 | 97 | 95 | 100 | 98 | 100 | 95 | 97 | Activity [21]: 87%; Activity [22]: 100%; Activity [23]: 100%; Activity [24]: 76%; Activity [25]: 87%
2 | C=CC(=O)Nc1ccc(C(=O)Nc2ccc(Nc3ncc4c(n3)N(C)c3ccc(C)cc3C(=O)N4C)cc2)cc1 | 87 | 89 | 95 | 100 | 93 | 77 | 88 | 100 | 100 | 92 | 91 | 100 | 69 | 93 | 100 | 81 | 100 | 100 | 97 | 86 | Activity [21]: 100%; Activity [22]: 91%; Activity [23]: 99%; Activity [24]: 94%; Activity [25]: 99%
